# Source: PubChem (The Scripps Research Institute Molecular Screening Center)
# MBD2 inh = inhibitors of human MBD2 binding to methylated oligonucleotide. inhibition, % at 4.4 µM. Q9UBB5. TR-FRET. 0.31% of 370,000 active; in the data active means inhibition above about 13%
# TDP2 absorb = blocks human TDP2 phosphodiesterase activity | recombinant TDP2, T5PNP hydrolysis, p-nitrophenol absorbance 415 nm | 0.34% of 370,000 active | inhibition, % at 12.8 µM | O95551;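 active means inhibition above the mean of all tested compounds plus 3 SD, set per campaign, cut at about 25% in these data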;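 further: 0% = DMSO with enzyme and 100% = buffer with substrate but no TDP2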
# Target sequence (O95551 whole entry, looked up): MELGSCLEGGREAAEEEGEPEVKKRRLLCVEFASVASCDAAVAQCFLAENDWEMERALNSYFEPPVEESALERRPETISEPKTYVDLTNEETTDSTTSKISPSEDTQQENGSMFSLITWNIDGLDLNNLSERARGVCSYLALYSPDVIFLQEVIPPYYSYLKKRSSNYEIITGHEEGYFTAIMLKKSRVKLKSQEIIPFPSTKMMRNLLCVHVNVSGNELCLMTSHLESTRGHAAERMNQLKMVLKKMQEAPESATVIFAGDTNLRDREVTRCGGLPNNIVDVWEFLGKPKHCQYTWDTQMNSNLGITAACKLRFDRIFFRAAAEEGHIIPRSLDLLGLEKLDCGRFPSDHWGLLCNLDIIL
#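 Test system: Human TDP2 enzyme | Reagent: 5 mM T5PNP | Compound dosing: 12.8 µM single point, 1% DMSO | Incubation: Enzyme reaction with compound for 2 h at 37 °C | Technique: p-Nitrophenol epi absorbance | Read-out: % inhibition relative to enzyme-containing and enzyme-free wells | Benchmarks: High control without enzyme, low control DMSO plus TDP2 | Replicates: Singlicate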
# core dimer inh = blocks dimerization of HCV core protein. TR-FRET GST/Flag-core106 dimerization, 1536-well. inhibition, % at 5 µM. 0.33% of 300,000 active;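 active means inhibition above the mean of all tested compounds plus 3 SD, set per screening campaign, cut at about 45% in these data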
#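 System: GST-tagged and Flag-tagged HCV core protein residues 1-106 / Input: core106 proteins, GST 13.5 nM and Flag 17 nM / Buffer or medium: KF-containing HEPES buffer, pH 7.45, DTT, CHAPS, BSA / Probe or stimulus: Eu-anti-GST and XL665-anti-Flag labelled anti-tag antibodies / Schedule: 4 h, 22.5 °C incubation / Technique: TR-FRET 671 and 617 nm emission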
# LEDGF integ inh = blocks HIV-1 LEDGF/p75-dependent DNA integration; TR-FRET IN-LEDGF/p75 DNA integration, Eu/Cy5; inhibition, % at 3.7 µM; 0.64% of 370,000 active;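 active means inhibition above the screen-wide mean plus 3 SD, cut at about 13% in these data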;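 further: signal is the Cy5 over europium emission ratio at 671 and 618 nm; 0% = plate median of compound wells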
# UHRF1 binding = blocks human UHRF1 binding to methylated DNA. Q96T88. UHRF1 binding to methylated oligo, TR-FRET. inhibition, % at 4.4 µM. 0.75% of 370,000 active. AID 687016; in the data active means inhibition above about 21%;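 further: UHRF1 SRA domain binding a hemimethylated CpG hairpin DNA probe; 0% = median of test compound wells and 100% = reference inhibitor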
# * = called active by the depositor; nt = not tested or not shown. Shown are actives, neighbours in structure and some others; about 1.8% of the full set was active somewhere.
SMILES,MBD2 inh,TDP2 absorb,core dimer inh,LEDGF integ inh,UHRF1 binding
COC(=O)C1CN(CCc2ccccc2)CCS(=O)(=O)N1Cc1ccc(C)cc1 (configuration not stated),4,2,nt,-1,5
CCOC(=O)C1=C(COC(=O)C2(C)CC2(Cl)Cl)NC(=O)NC1c1ccccc1 (configuration not stated),-7,6,3,-1,29*
CCC(Cc1ccccc1)NCc1c(C(=O)O)c(C)n(Cc2ccccc2)c1C (configuration not stated),-1,-10,2,-9,30*
CC(=O)CC[C@H]1CC[C@]2(CCCN(S(=O)(=O)C3CCCCC3)C2)O1,0,0,nt,-2,-1
Cc1ccc(-n2c(SCC(=O)Nc3ccccc3-c3ccccc3)nnc2-c2ccccc2)cc1,-2,4,nt,-1,-5
COc1cc(C(=S)N2CCOCC2)ccc1OC(=O)c1cccc(C)c1,5,-7,7,-3,24*
CN1CCN(c2ccc(S(=O)(=O)N3CCOCC3)cc2NC(=O)CC(C)(C)C)CC1,1,0,nt,0,61*
COc1ccc(N)c2c1C(=O)c1ccccc1C2=O,-9,-4,-63,-3,-14
COC(=O)[C@]12C[C@H](CC(=O)NCCC(C)C)C(=O)N(CCc3ccc(OC)c(OC)c3)C1=C[C@H](C(C)C)O[C@@H]2C1CC1,4,-5,nt,-2,4
CCCC1CCC2(CCCN2CCOC(=O)Nc2ccccc2OC)CC1 (configuration not stated),1,-1,nt,4,-1
O=C(N/N=C/c1ccc(F)cc1)c1ccccc1,-4,3,8,-5,27*
CCC(C(=O)Nc1cnccn1)c1ccccc1 (configuration not stated),4,-3,0,-3,1
CCOC(=O)N1C(=O)C[C@](Sc2ccc(OC)cc2)(C(=O)N2CCN(C(C)=O)CC2)[C@H]1c1ccc(OC)cc1,2,-10,nt,-3,1
Cc1ccc(O)c(NC(=O)CSc2n[nH]c(C)c2[N+](=O)[O-])c1,2,-1,2,0,33*
CCN(CCNC(=O)c1ccc(C#N)cc1)c1cccc(C)c1,nt,nt,-10,nt,nt
COc1ccccc1N1CCN(C(=O)c2ccc3c(c2)nc(C)n3-c2cc(OC)c(OC)c(OC)c2)CC1,7,-2,nt,1,1
Nc1nc(SCc2nc(-c3ccccc3)no2)[nH]c(=O)c1-c1ccccc1,2,8,1,2,0
COC(=O)c1ccc2nc(-c3cccc(Br)c3)c(Cc3ccsc3)n2c1,8,3,nt,2,21*
Cc1ccc2nc3c(cc2c1)CN(Cc1ccco1)C(=NCC1CCCO1)S3 (configuration not stated),1,-1,10,2,-1
Cc1ccc(-c2nc3ncccn3c2NC(=O)Nc2ccc(F)cc2)cc1,-8,0,nt,8,-1
COc1ccc(-c2noc(CNC(=O)Nc3ccc(F)cc3)n2)cc1,4,0,-7,-3,65*
C/C(=N\NC(=O)CSCc1ccc([N+](=O)[O-])cc1)c1ccccc1,1,-6,-1,-7,30*
Cc1c(C(=O)OCC(C)C)[nH]c2c1C(=O)CC(c1ccco1)C2 (configuration not stated),6,-4,47*,5,4
CCc1ccc(NC(=O)CN(c2ccc3c(c2)OCO3)S(=O)(=O)c2c(C)noc2C)cc1,1,-10,10,3,33*
Cc1ccc(C2C(C#N)=C(N)SC(N)=C2C#N)o1,nt,nt,46*,nt,nt
Cc1cc2oc(C(=O)Nc3ccc(S(=O)(=O)Nc4nccs4)cc3)cc(=O)c2cc1Cl,2,3,58*,0,-1
COc1ccc(OCc2cn(CC(=O)c3ccc(O)cc3)nn2)cc1,12,11,nt,6,22*
CN(CCOC(=O)c1cc2ccccc2o1)C1CN(Cc2cn(Cc3ccccc3C(F)(F)F)nn2)S(=O)(=O)C1 (configuration not stated),12,4,nt,-2,10
CCCC(=O)C1=C(O)C(C(=O)OC)C(C)(C)CC1=N (configuration not stated),-1,-11,2,-2,21*
O=C(CCC(=O)c1ccc(Cl)cc1)OCn1nnc2ccccc2c1=O,-2,-1,nt,2,56*
